In brackets after ≈: the same amount, converted by molar mass. Activity calls are given as the source filed them. The calls are words filed in the database; no cut-off is given here.
Legend:
[1] = tested on: Mycobacterium tuberculosis; assay: Antimycobacterial activity against replicating Mycobacterium tuberculosis H37Rv assessed as inhibition of bacterial growth incubated for 7 days by MABA assay; type: functional; conditions: time 7 day
[2] = tested on: Mycobacterium tuberculosis; assay: Antimycobacterial activity against non-replicating Mycobacterium tuberculosis H37Rv expressing pFCA-LuxAB assessed as bacterial growth inhibition incubated for 10 days under anerobic condition by low oxygen recovery assay; type: functional; conditions: 240 h, time 10 day
[3] = tested on: Mycobacterium tuberculosis; assay: Antimycobacterial activity against replicating Mycobacterium tuberculosis H37Ra assessed as inhibition of bacterial growth incubated for 7 days by MABA assay; type: functional; conditions: time 7 day
[4] = tested on: Mycolicibacterium smegmatis; assay: Antimycobacterial activity against Mycobacterium smegmatis mc2155 assessed as inhibition of bacterial growth incubated for 48 hrs by broth microdilution method; type: functional; conditions: MC2 155
[5] = Cytotoxicity against human PBMC assessed as reduction in cell growth after 72 hrs by MTT assay; type: tissue-based
[6] = tested on: Mycobacterium tuberculosis; assay: Antimycobacterial activity against Mycobacterium tuberculosis H37Rv ATCC 27294 assessed as inhibition of bacterial growth by agar plate dilution method; type: functional
In short: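 MIC determined by agar plate dilution method; isoniazid and rifampin run as references.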

[7] = tested on: Mycobacterium tuberculosis; assay: Inhibition of mycolic acid biosynthesis in Mycobacterium tuberculosis H37Ra assessed as reduction in alfa-mycolate production at 5XMIC incubated for 7 days by TLC analysis; type: functional; conditions: for inhibition (INH): time 7 day
[8] = Inhibition of Mycobacterium tuberculosis H37Ra menG assessed as inhibition of 2-methyl-3-(3,7,11-trimethyldodeca-2,6,10-trienyl)naphthalene-1,4-dione formation using 2-(3,7,11-trimethyldodeca-2,6,10-trienyl)naphthalene-1,4-dione as substrate incubated for 3 hrs in presence of SAM by HPLC analysis
[9] = Inhibition of Mycobacterium smegmatis mc2155 menG assessed as inhibition of 2-methyl-3-(3,7,11-trimethyldodeca-2,6,10-trienyl)naphthalene-1,4-dione formation using 2-(3,7,11-trimethyldodeca-2,6,10-trienyl)naphthalene-1,4-dione as substrate incubated for 3 hrs in presence of SAM by HPLC analysis; set-up: species or system Mycolicibacterium smegmatis MC2 155
[10] = tested on: Mycobacterium tuberculosis; assay: Inhibition of mycolic acid biosynthesis in Mycobacterium tuberculosis H37Ra assessed as reduction in methoxy-mycolate production at 5XMIC incubated for 7 days by TLC analysis; type: functional; conditions: time 7 day
[11] = tested on: Mycobacterium tuberculosis; assay: Inhibition of mycolic acid biosynthesis in Mycobacterium tuberculosis H37Ra assessed as reduction in keto-mycolate production at 5XMIC incubated for 7 days by TLC analysis; type: functional; conditions: for inhibition (INH): time 7 day

Structure (SMILES) | MIC [1] | MIC [2] | MIC [3] | MIC [4] | IC50 [5] | MIC [6] | inhibition ([7]; time 7.0 day) | IC50 [8] | IC50 [9] | inhibition (INH) [10] | inhibition ([11]; time 7.0 day) | inhibition (INH) [7] | inhibition (INH) [11]
CC(=O)Oc1cccc(Nc2nc3ccccc3c(=O)o2)c1 | > 100 µg/mL | 80.3 µg/mL (≈ 271 µM) | > 100 µg/mL | 100 µg/mL (≈ 338 µM) | 131 µg/mL (≈ 444 µM) | – | – | – | – | – | – | – | –
CCCC(=O)Oc1cccc(Nc2nc3ccccc3c(=O)o2)c1 | > 100 µg/mL | > 100 µg/mL | > 100 µg/mL | > 100 µg/mL | 199 µg/mL (≈ 615 µM) | – | – | – | – | – | – | – | –
CCCCCC(=O)Oc1cccc(Nc2nc3ccccc3c(=O)o2)c1 | > 100 µg/mL | > 100 µg/mL | > 100 µg/mL | > 100 µg/mL | 186 µg/mL (≈ 529 µM) | – | – | – | – | – | – | – | –
CCCCCCCCCCCCCCCC(=O)Oc1cccc(Nc2nc3ccccc3c(=O)o2)c1 | > 100 µg/mL | > 100 µg/mL | > 100 µg/mL | 100 µg/mL (≈ 203 µM) | 182 µg/mL (≈ 369 µM) | – | – | – | – | – | – | – | –
CCCCCCCCOc1ccc(C(=O)OCCCOc2cccc(Nc3nc4ccccc4c(=O)o3)c2)cc1 | 12.4 µg/mL (≈ 22.8 µM) | 18.9 µg/mL (≈ 34.8 µM) | 16.2 µg/mL (≈ 29.8 µM) | 12.5 µg/mL (≈ 23 µM) | 154 µg/mL (≈ 283 µM) | – | – | – | – | – | – | – | –
CC(C)=CCOc1ccc(C(=O)OCCCOc2cccc(Nc3nc4ccccc4c(=O)o3)c2)cc1 | > 100 µg/mL | > 100 µg/mL | > 100 µg/mL | 12.5 µg/mL (≈ 25 µM) | 190 µg/mL (≈ 380 µM) | – | – | – | – | – | – | – | –
CCCCCCCCCOc1ccc(C(=O)OCCCOc2cccc(Nc3nc4ccccc4c(=O)o3)c2)cc1 | 41.8 µg/mL (≈ 74.9 µM) | 31 µg/mL (≈ 55.6 µM) | 37.1 µg/mL (≈ 66.5 µM) | 50 µg/mL (≈ 89.5 µM) | 169 µg/mL (≈ 303 µM) | – | – | – | – | – | – | – | –
CO[C@H]1/C=C/O[C@@]2(C)Oc3c(C)c(O)c4c(O)c(c(/C=N/N5CCN(C)CC5)c(O)c4c3C2=O)NC(=O)/C(C)=C\C=C\[C@H](C)[C@H](O)[C@@H](C)[C@@H](O)[C@@H](C)[C@H](OC(C)=O)[C@@H]1C [RIFAMPIN] | 0.01 µg/mL (≈ 0.0122 µM) | 0.04 µg/mL (≈ 0.0486 µM) | 0.02 µg/mL (≈ 0.0243 µM) | 1.5 µg/mL (≈ 1.82 µM) | 62.9 µg/mL (≈ 76.5 µM) | 0.01 µg/mL (≈ 0.0122 µM) | – | – | – | – | – | – | –
CCCCCCCCC(=O)Oc1cccc(Nc2nc3ccccc3c(=O)o2)c1 | > 100 µg/mL | > 100 µg/mL | > 100 µg/mL | > 100 µg/mL | 171 µg/mL (≈ 434 µM) | – | – | – | – | – | – | – | –
CCCCC(=O)Oc1cccc(Nc2nc3ccccc3c(=O)o2)c1 | > 100 µg/mL | > 100 µg/mL | > 100 µg/mL | > 100 µg/mL | 201 µg/mL (≈ 595 µM) | – | – | – | – | – | – | – | –
CC(C)=CCOc1cccc(NC(=O)Nc2ccccc2C)c1 | 5.2 µg/mL (≈ 16.8 µM) | – | – | – | – | – | – | – | – | – | – | – | –
CCCCCCOc1ccc(C(=O)OCCCOc2cccc(Nc3nc4ccccc4c(=O)o3)c2)cc1 | 6.12 µg/mL (≈ 11.8 µM) | 5.32 µg/mL (≈ 10.3 µM) | 5.83 µg/mL (≈ 11.3 µM) | 6.3 µg/mL (≈ 12.2 µM) | 123 µg/mL (≈ 238 µM) | – | Active | 13.53 µg/mL | 16.33 µg/mL | 61% | Active | – | –
CCCCCCCC/C=C/CCCCCCCC(=O)Oc1cccc(Nc2nc3ccccc3c(=O)o2)c1 | 47.4 µg/mL (≈ 91.3 µM) | 68.9 µg/mL (≈ 133 µM) | 51.4 µg/mL (≈ 99.2 µM) | 50 µg/mL (≈ 96.4 µM) | 179 µg/mL (≈ 344 µM) | – | – | – | – | – | – | – | –
CCCCCOc1ccc(C(=O)OCCCOc2cccc(Nc3nc4ccccc4c(=O)o3)c2)cc1 | 7.01 µg/mL (≈ 13.9 µM) | 9.02 µg/mL (≈ 17.9 µM) | 8.16 µg/mL (≈ 16.2 µM) | 25 µg/mL (≈ 49.7 µM) | 142 µg/mL (≈ 282 µM) | – | – | 20.88 µg/mL | 27.19 µg/mL | 48% | – | 100% | 37%
CCCCCCCC(=O)Oc1cccc(Nc2nc3ccccc3c(=O)o2)c1 | > 100 µg/mL | > 100 µg/mL | > 100 µg/mL | > 100 µg/mL | 190 µg/mL (≈ 499 µM) | – | – | – | – | – | – | – | –
NNC(=O)c1ccncc1 [ISONIAZID] | 0.43 µg/mL (≈ 3.14 µM) | > 128 µg/mL | 0.3 µg/mL (≈ 2.19 µM) | 6.1 µg/mL (≈ 44.5 µM) | 71.7 µg/mL (≈ 523 µM) | 0.4 µg/mL (≈ 2.92 µM) | – | – | – | – | – | – | –
CCCCOc1ccc(C(=O)OCCCOc2cccc(Nc3nc4ccccc4c(=O)o3)c2)cc1 | 7.28 µg/mL (≈ 14.9 µM) | 9.41 µg/mL (≈ 19.3 µM) | 6.32 µg/mL (≈ 12.9 µM) | 25 µg/mL (≈ 51.2 µM) | 117 µg/mL (≈ 239 µM) | – | – | 20.06 µg/mL | 29.71 µg/mL | 36% | – | 100% | 31%
CCCCCCCOc1ccc(C(=O)OCCCOc2cccc(Nc3nc4ccccc4c(=O)o3)c2)cc1 | > 100 µg/mL | > 100 µg/mL | > 100 µg/mL | > 100 µg/mL | 181 µg/mL (≈ 341 µM) | – | – | – | – | – | – | – | –
O=c1oc(Nc2cccc(O)c2)nc2ccccc12 | 75.2 µg/mL (≈ 296 µM) | 40.1 µg/mL (≈ 158 µM) | 66.2 µg/mL (≈ 260 µM) | 25 µg/mL (≈ 98.3 µM) | 173 µg/mL (≈ 682 µM) | – | – | – | – | – | – | – | –
CCCCCCCCCCCCCCCCCCOc1ccc(C(=O)OCCCOc2cccc(Nc3nc4ccccc4c(=O)o3)c2)cc1 | 56.1 µg/mL (≈ 81.9 µM) | 38.2 µg/mL (≈ 55.7 µM) | 60.4 µg/mL (≈ 88.2 µM) | 12.5 µg/mL (≈ 18.3 µM) | 158 µg/mL (≈ 231 µM) | – | – | – | – | – | – | – | –
CCC(=O)Oc1cccc(Nc2nc3ccccc3c(=O)o2)c1 | > 100 µg/mL | 98.5 µg/mL (≈ 317 µM) | > 100 µg/mL | 100 µg/mL (≈ 322 µM) | 180 µg/mL (≈ 579 µM) | – | – | – | – | – | – | – | –
CCCOc1ccc(C(=O)OCCCOc2cccc(Nc3nc4ccccc4c(=O)o3)c2)cc1 | 11.7 µg/mL (≈ 24.7 µM) | 15.3 µg/mL (≈ 32.2 µM) | 10 µg/mL (≈ 21.1 µM) | 12.5 µg/mL (≈ 26.3 µM) | 145 µg/mL (≈ 306 µM) | – | – | – | – | – | – | – | –
CCCCCCCCCCOc1ccc(C(=O)OCCCOc2cccc(Nc3nc4ccccc4c(=O)o3)c2)cc1 | 32.1 µg/mL (≈ 56.1 µM) | 45.1 µg/mL (≈ 78.7 µM) | 38 µg/mL (≈ 66.4 µM) | 100 µg/mL (≈ 175 µM) | 173 µg/mL (≈ 303 µM) | – | – | – | – | – | – | – | –
CCCCCCCC/C=C/CCCCCCCCOc1ccc(C(=O)OCCCOc2cccc(Nc3nc4ccccc4c(=O)o3)c2)cc1 | 18.7 µg/mL (≈ 27.4 µM) | 35.9 µg/mL (≈ 52.6 µM) | 19.6 µg/mL (≈ 28.7 µM) | 12.5 µg/mL (≈ 18.3 µM) | 150 µg/mL (≈ 219 µM) | – | – | – | – | – | – | – | –
CCCCCCC(=O)Oc1cccc(Nc2nc3ccccc3c(=O)o2)c1 | > 100 µg/mL | > 100 µg/mL | > 100 µg/mL | 50 µg/mL (≈ 136 µM) | 176 µg/mL (≈ 481 µM) | – | – | – | – | – | – | – | –
COc1ccc(C(=O)OCCCOc2cccc(Nc3nc4ccccc4c(=O)o3)c2)cc1 | 9.71 µg/mL (≈ 21.7 µM) | 40 µg/mL (≈ 89.6 µM) | 8.16 µg/mL (≈ 18.3 µM) | > 100 µg/mL | 162 µg/mL (≈ 364 µM) | – | – | – | – | – | – | – | –
CCOc1ccc(C(=O)OCCCOc2cccc(Nc3nc4ccccc4c(=O)o3)c2)cc1 | > 100 µg/mL | > 100 µg/mL | > 100 µg/mL | > 100 µg/mL | 102 µg/mL (≈ 223 µM) | – | – | – | – | – | – | – | –
CCCCCCCCCC(=O)Oc1cccc(Nc2nc3ccccc3c(=O)o2)c1 | 33 µg/mL (≈ 80.7 µM) | 53.3 µg/mL (≈ 130 µM) | 29.6 µg/mL (≈ 72.4 µM) | 25 µg/mL (≈ 61.2 µM) | 195 µg/mL (≈ 476 µM) | – | – | – | – | – | – | – | –

From ChEMBL document CHEMBL4706595, “1,3-Oxazine-2-one derived dual-targeted molecules against replicating and non-replicating forms of Mycobacterium tuberculosis” (Eur J Med Chem, 2020)
